Measurements reported in paper PMC4562428 (Bioorganic & medicinal chemistry, 2015).
Counter-ions that a name gives are not always drawn. Like-named read-outs stand apart in the source and are kept apart here.

Assays:
SERT = SERT (Rattus norvegicus, UniProt P31652); assay: [3H]5-HT release at SERT in rat brain synaptosomes; assay type: biochemical
How it was run: (§1)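 Rat synaptosomes in 1 μM reserpine (brain minus caudate/cerebellum for SERT and NET; caudate for DAT), preloaded 1 h in Krebs-phosphate with 5 nM [3H]5-HT (SERT) or 9 nM [3H]MPP+ (NET, DAT). Blockers of competing transporters were included. Test compound was run as 8-point curves from 10 to 10,000 nM, in triplicate on three occasions. Filtration and scintillation counting; EC50 from non-linear regression.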

DAT = DAT (Rattus norvegicus, UniProt P23977); assay: [3H]MPP+ release at DAT in rat caudate synaptosomes; assay type: biochemical
NET = NET (Rattus norvegicus, UniProt Q63380); assay: [3H]MPP+ release at NET in rat brain synaptosomes; assay type: biochemical
SERT, DAT, and NET = assay type: biochemical, rat; conditions: SERT versus DAT and NET
How it was run: as §1

[1] = cited from earlier work; for MDMA-like effects in humans: human
[2] = S(+) versus R(−) isomer of EDMA

SERT, sequence (P31652 whole entry): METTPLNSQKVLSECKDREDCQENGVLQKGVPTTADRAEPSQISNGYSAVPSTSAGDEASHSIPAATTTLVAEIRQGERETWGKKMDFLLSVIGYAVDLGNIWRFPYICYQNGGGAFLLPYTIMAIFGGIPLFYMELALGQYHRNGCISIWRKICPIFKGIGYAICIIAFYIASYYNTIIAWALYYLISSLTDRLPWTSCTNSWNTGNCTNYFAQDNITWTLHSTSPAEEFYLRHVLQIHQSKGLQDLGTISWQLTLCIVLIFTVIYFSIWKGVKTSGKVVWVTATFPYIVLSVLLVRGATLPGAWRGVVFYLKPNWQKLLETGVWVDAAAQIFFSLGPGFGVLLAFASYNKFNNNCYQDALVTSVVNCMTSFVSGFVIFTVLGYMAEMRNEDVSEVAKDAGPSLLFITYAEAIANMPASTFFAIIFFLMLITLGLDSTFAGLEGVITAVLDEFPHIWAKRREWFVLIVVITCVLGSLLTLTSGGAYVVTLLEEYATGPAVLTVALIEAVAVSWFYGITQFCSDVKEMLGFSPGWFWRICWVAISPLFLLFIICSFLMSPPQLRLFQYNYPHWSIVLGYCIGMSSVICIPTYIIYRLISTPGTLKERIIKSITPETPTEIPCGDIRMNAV
NET, sequence (Q63380 1-617): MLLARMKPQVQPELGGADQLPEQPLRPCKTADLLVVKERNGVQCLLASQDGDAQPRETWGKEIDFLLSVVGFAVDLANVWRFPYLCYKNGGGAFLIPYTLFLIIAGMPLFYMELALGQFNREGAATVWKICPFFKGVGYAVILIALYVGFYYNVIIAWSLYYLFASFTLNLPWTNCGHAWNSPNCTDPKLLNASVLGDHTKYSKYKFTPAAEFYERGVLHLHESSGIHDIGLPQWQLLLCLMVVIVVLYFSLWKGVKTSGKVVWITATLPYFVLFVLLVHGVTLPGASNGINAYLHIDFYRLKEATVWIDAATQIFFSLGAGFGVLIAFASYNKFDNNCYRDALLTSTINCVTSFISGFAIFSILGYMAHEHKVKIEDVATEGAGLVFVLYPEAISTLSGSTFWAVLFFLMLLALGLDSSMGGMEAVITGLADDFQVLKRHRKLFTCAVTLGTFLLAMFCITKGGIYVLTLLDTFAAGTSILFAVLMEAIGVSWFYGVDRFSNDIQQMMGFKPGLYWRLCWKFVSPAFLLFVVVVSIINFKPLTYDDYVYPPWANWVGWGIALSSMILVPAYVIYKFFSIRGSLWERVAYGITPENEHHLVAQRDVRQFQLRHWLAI
DAT, sequence (P23977 whole entry): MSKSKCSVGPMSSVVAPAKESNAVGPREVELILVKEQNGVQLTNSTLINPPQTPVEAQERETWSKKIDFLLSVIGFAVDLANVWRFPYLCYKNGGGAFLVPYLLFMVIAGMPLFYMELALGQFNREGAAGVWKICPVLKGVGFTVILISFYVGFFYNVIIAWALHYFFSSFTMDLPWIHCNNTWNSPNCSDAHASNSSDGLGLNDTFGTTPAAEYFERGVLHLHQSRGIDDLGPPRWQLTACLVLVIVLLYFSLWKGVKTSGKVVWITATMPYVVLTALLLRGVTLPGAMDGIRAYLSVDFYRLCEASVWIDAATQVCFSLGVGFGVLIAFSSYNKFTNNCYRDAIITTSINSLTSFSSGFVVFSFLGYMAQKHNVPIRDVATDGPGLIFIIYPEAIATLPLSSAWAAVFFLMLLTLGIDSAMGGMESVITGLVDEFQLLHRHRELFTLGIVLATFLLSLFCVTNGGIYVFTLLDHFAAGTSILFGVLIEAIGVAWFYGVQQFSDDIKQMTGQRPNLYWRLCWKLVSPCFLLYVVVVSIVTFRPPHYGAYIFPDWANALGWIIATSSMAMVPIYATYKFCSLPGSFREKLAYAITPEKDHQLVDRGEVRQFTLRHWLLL

Compound: CNC(C)Cc1ccc2c(c1)OCCO2 (racemic) [(±)EDMA (3), (±)-1-(3,4-Ethylenedioxyphenyl)-N-methyl-2-aminopropane hydrochloride]
- release potency at SERT relative to potency at DAT (SERT; SERT versus DAT): approximately six times
- release potency at SERT relative to potency at NET (SERT; SERT versus NET): three times
- potency as releaser at SERT relative to (±)MDMA (1) (SERT; compared with (±)MDMA (1)): approximately half the potency
- fold less potent than (±)MDMA (1) as releaser at DAT (DAT; compared with (±)MDMA (1)): 8 fold
- fold less potent than (±)MDMA (1) as releaser at NET (NET; compared with (±)MDMA (1)): 4.5 fold
- transporter selectivity as releaser (SERT, DAT, and NET): slightly more selective for SERT over DAT and NET
- MDMA-like effects in humans ([1]; 200 mg): fails to produce similar effects
- MDMA-like effects in humans ([1]; 250 mg): threshold

Compound: CNC(C)Cc1ccc2c(c1)OCO2 (racemic) [(±)MDMA (1), N-methyl-(3,4-methylenedioxyphenyl)-2-aminopropane, reference compound]
- transporter selectivity as releaser (SERT, DAT, and NET): nearly equipotent
- behaviorally active total human dose ([1]; p.o.): 80 to 150 mg

Compound: CN[C@H](C)Cc1ccc2c(c1)OCCO2 [R(−)EDMA [(R)3], R(−)1-(3,4-Ethylenedioxyphenyl)-N-methyl-2-aminopropane hydrochloride]
- transporter selectivity as releaser (SERT, DAT, and NET): more SERT-selective

Compound: CN[C@@H](C)Cc1ccc2c(c1)OCCO2 [S(+)EDMA [(S)3], S(+)1-(3,4-Ethylenedioxyphenyl)-N-methyl-2-aminopropane hydrochloride]
- fold more potent than R(−) enantiomer at SERT (SERT; [2]): about 6 fold
- fold more potent than R(−) enantiomer at DAT (DAT; [2]): 50 fold
- fold more potent than R(−) enantiomer at NET (NET; [2]): 8 fold
